Measured values taken from ChEMBL document CHEMBL4118021, “Studies of TAK1-centered polypharmacology with novel covalent TAK1 inhibitors” (Bioorg Med Chem, 2017).

Legend:
[1] = molecular target: Aurora kinase A (Homo sapiens) (UniProt O14965); assay: Inhibition of AurA in human SKCO1 cells at 1 uM after 4 hrs using biotin labeled DIKPENLLLGSAGELK probe by mass-spectrometric analysis relative to control
[2] = molecular target: DNA-dependent protein kinase catalytic subunit (Homo sapiens) (UniProt P78527); assay: Inhibition of DNAPK in human SKCO1 cells at 1 uM after 4 hrs using biotin labeled EHPFLVKGGEDLR probe by mass-spectrometric analysis relative to control; assay type: cell-based
[3] = molecular target: Cyclin-dependent kinase 7 (Homo sapiens) (UniProt P50613); assay: Inhibition of CDK7 in human SKCO1 cells at 1 uM after 4 hrs using biotin labeled DLKPNNLLLDENGVLK probe by mass-spectrometric analysis relative to control; assay type: cell-based
[4] = molecular target: T1, Serine/threonine-protein kinase tousled-like 1 (Homo sapiens) (UniProt Q9UKI8); assay: Inhibition of TLK1 in human SKCO1 cells at 1 uM after 4 hrs using biotin labeled YLNEIKPPIIHYDLKPGNILLVDGTACEIK probe by mass-spectrometric analysis relative to control; assay type: cell-based
T1 sequence (whole entry): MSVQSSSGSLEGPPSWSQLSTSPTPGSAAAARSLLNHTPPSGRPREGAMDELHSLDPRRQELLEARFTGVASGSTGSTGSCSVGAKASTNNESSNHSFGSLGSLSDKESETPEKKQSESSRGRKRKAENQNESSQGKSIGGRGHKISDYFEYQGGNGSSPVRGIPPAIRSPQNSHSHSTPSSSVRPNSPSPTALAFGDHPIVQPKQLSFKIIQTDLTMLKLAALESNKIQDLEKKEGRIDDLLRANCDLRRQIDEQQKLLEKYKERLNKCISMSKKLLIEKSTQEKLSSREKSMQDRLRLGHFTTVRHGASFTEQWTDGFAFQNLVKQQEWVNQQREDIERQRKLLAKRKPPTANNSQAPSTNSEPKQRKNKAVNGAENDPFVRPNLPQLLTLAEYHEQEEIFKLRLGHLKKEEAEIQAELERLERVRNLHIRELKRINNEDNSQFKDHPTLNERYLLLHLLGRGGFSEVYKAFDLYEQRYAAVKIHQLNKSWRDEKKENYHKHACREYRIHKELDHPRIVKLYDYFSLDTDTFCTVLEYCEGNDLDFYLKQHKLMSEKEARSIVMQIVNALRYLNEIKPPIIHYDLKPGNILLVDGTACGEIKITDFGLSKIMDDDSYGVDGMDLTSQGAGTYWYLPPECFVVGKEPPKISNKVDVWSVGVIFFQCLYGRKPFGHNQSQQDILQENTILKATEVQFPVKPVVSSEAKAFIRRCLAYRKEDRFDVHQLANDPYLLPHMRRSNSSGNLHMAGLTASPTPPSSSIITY
Method in brief: (§1)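 Live SK-CO-1 cells exposed to compound at 1 μM or DMSO for 4 h (KiNativ). Lysates then labeled with lysine-reactive ATP/ADP-biotin probe, and probe-labeled kinase peptides quantified by mass spectrometry. Percent inhibition of probe-dependent recovery calculated relative to DMSO-treated cells.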

[5] = molecular target: T2, Serine/threonine-protein kinase Nek9 (Homo sapiens) (UniProt Q8TD19); assay: Inhibition of NEK9 in human SKCO1 cells at 1 uM after 4 hrs using biotin labeled DIKTLNIFLTK probe by mass-spectrometric analysis relative to control; assay type: cell-based
T2 sequence (whole entry): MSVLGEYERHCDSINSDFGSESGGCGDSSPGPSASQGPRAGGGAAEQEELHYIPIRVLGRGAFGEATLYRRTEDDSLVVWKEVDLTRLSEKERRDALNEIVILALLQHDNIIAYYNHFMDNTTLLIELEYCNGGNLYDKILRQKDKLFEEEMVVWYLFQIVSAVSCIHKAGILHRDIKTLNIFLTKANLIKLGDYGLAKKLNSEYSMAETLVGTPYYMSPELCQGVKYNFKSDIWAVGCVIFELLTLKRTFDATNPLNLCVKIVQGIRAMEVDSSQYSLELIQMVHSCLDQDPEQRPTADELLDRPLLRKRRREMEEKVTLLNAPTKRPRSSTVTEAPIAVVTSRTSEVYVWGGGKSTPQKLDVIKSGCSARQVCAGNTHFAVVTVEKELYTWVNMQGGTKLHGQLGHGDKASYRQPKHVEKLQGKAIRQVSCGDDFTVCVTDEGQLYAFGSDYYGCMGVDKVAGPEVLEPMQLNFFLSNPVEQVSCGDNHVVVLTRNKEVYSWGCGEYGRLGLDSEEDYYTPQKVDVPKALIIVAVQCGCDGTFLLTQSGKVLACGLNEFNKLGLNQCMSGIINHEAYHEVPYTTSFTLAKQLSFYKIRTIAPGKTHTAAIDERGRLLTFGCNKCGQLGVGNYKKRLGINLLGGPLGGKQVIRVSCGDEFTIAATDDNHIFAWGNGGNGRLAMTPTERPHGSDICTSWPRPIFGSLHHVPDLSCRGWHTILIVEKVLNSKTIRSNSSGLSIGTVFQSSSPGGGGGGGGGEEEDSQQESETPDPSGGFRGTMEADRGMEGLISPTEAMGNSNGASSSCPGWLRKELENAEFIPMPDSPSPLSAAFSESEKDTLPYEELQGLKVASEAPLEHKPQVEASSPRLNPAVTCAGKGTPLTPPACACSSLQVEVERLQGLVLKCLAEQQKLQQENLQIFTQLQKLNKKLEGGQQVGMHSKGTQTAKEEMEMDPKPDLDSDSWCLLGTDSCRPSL
Method in brief: as §1

[6] = molecular target: Epidermal growth factor receptor (Homo sapiens) (UniProt P00533); assay: Inhibition of EGFR in human SKCO1 cells at 1 uM after 4 hrs using biotin labeled LLGAEEKEYHAEGGKVPIK probe by mass-spectrometric analysis relative to control; assay type: cell-based
[7] = molecular target: Serine/threonine-protein kinase SMG1 (Homo sapiens) (UniProt Q96Q15); assay: Inhibition of SMG1 in human SKCO1 cells at 1 uM after 4 hrs using biotin labeled DTVTIHSVGGTITILPTKTKPK probe by mass-spectrometric analysis relative to control; assay type: cell-based
Serine/threonine-protein kinase SMG1 (Homo sapiens), sequence (Q96Q15 whole entry): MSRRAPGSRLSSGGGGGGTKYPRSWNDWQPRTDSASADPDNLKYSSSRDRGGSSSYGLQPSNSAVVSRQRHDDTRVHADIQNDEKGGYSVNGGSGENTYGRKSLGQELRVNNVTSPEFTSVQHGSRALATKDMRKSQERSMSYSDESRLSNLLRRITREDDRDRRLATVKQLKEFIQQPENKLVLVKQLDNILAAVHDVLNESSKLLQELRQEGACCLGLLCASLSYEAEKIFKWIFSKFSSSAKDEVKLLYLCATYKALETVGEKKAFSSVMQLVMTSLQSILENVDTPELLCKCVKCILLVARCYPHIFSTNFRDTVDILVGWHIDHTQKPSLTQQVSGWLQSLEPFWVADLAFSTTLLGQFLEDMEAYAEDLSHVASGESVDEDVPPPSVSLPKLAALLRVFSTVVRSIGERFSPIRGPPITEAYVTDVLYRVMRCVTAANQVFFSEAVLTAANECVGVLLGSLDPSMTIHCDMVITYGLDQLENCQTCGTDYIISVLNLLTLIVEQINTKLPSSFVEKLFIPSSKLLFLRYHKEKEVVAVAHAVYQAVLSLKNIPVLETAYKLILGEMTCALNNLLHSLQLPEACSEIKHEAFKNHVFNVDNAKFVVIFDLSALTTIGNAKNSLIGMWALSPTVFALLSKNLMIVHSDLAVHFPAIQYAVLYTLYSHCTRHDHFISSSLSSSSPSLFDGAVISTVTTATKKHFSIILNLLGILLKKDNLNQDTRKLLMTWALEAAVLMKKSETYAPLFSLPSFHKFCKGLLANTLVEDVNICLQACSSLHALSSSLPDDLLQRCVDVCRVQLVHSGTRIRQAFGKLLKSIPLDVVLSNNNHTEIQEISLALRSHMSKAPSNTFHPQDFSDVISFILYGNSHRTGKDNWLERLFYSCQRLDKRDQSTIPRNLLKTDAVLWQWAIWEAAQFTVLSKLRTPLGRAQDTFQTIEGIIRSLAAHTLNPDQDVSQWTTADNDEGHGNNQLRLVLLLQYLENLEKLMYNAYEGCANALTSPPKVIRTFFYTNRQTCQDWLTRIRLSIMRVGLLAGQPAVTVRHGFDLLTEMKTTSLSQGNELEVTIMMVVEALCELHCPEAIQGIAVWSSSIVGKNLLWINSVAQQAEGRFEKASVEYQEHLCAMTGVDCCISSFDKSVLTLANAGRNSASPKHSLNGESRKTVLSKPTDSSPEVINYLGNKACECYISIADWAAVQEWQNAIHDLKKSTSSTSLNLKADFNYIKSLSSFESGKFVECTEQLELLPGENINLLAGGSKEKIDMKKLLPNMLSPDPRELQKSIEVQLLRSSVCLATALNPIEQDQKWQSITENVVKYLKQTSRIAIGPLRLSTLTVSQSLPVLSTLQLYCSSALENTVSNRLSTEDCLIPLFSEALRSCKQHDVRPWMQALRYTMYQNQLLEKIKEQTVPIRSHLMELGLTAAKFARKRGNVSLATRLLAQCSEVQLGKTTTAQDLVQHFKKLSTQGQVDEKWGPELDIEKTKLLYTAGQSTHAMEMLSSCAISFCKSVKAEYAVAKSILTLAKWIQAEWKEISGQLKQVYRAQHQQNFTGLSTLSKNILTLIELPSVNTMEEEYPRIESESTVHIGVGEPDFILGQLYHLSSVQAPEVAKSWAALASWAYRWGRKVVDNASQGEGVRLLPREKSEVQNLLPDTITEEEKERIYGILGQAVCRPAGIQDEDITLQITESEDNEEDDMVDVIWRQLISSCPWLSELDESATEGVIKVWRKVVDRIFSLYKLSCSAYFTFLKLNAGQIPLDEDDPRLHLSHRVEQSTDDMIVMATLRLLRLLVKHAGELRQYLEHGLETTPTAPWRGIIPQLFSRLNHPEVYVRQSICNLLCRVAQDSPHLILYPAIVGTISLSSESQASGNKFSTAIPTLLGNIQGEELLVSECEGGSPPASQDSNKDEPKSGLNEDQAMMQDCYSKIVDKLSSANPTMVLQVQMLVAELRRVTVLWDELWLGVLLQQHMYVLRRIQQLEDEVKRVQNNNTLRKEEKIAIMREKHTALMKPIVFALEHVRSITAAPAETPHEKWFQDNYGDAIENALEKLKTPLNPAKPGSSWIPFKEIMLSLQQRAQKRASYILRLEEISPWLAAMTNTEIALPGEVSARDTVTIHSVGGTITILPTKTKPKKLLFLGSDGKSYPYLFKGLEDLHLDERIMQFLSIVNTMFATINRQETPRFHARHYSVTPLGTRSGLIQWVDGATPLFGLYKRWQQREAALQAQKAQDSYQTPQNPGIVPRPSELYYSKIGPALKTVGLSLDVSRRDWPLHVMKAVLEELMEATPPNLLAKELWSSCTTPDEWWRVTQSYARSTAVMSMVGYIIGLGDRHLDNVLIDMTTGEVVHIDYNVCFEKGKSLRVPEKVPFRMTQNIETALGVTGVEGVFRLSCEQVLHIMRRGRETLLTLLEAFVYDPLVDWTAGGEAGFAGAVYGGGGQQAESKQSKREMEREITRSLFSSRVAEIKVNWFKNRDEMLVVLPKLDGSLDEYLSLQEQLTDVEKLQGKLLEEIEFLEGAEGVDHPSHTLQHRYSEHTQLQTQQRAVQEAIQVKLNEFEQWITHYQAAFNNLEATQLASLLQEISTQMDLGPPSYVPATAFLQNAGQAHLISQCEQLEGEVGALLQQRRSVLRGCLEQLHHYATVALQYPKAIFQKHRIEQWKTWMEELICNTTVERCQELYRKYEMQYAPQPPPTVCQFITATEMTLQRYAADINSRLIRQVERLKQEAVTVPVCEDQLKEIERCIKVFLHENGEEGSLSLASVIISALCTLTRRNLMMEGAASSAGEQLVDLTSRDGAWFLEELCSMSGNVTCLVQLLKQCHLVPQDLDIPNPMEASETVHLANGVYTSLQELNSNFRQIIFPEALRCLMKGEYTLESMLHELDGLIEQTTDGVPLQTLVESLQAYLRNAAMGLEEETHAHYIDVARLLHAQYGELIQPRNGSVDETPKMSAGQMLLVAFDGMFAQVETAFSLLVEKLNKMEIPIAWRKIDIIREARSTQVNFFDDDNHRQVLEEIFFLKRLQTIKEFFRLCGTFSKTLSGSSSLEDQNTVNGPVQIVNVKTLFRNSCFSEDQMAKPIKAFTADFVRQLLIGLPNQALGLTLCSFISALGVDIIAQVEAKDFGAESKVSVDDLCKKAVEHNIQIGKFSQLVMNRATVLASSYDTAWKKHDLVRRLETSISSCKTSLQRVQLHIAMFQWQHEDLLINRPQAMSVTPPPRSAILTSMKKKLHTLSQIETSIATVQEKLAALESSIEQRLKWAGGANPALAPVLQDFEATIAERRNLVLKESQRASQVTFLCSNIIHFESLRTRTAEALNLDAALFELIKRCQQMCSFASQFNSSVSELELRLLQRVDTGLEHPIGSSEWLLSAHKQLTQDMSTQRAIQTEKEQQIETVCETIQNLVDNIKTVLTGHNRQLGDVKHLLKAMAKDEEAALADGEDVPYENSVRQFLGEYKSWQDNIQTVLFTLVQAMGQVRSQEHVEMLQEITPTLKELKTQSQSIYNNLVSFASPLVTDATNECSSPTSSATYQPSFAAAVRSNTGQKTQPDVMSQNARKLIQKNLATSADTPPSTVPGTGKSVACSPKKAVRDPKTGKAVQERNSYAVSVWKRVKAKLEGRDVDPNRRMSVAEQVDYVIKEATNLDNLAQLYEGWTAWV
Method in brief: as §1

[8] = molecular target: Cyclin-dependent kinase 15 (Homo sapiens) (UniProt Q96Q40); assay: Inhibition of PFTAIRE2 in human SKCO1 cells at 1 uM after 4 hrs using biotin labeled DLKPQNLLISHLGELK probe by mass-spectrometric analysis relative to control; assay type: cell-based
Method in brief: as §1

[9] = molecular target: Tyrosine-protein kinase CSK (Homo sapiens) (UniProt P41240); assay: Inhibition of CSK in human SKCO1 cells at 1 uM after 4 hrs using biotin labeled VSDFGLTKEASSTQDTGKLPVK probe by mass-spectrometric analysis relative to control; assay type: cell-based
[10] = molecular target: Serine/threonine-protein kinase MARK2 (Homo sapiens) (UniProt Q7KZI7); assay: Inhibition of MARK2 in human SKCO1 cells at 1 uM after 4 hrs using biotin labeled DLKAENLLLDADMNIK probe by mass-spectrometric analysis relative to control; assay type: cell-based
Serine/threonine-protein kinase MARK2 (Homo sapiens), sequence (Q7KZI7 whole entry): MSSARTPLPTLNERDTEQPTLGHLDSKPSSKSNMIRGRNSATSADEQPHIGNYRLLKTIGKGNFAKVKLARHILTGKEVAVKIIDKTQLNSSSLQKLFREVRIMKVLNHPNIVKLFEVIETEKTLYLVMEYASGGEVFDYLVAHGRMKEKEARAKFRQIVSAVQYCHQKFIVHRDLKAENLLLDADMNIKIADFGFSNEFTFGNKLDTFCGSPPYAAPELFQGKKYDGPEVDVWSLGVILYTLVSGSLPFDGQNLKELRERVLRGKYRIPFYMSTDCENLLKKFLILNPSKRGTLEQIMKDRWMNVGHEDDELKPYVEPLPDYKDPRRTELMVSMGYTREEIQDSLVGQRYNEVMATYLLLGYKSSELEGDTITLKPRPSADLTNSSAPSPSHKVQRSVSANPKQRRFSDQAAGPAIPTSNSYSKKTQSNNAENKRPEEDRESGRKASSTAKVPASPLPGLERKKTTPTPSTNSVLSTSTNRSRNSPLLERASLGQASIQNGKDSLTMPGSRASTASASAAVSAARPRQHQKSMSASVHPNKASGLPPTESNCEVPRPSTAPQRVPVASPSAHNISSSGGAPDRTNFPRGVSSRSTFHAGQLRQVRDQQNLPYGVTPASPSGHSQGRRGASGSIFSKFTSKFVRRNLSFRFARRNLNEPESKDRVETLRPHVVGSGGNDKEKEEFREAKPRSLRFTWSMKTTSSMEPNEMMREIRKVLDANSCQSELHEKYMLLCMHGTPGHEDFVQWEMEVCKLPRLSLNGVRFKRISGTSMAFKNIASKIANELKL

Aurora kinase A (Homo sapiens), sequence (O14965 whole entry, looked up): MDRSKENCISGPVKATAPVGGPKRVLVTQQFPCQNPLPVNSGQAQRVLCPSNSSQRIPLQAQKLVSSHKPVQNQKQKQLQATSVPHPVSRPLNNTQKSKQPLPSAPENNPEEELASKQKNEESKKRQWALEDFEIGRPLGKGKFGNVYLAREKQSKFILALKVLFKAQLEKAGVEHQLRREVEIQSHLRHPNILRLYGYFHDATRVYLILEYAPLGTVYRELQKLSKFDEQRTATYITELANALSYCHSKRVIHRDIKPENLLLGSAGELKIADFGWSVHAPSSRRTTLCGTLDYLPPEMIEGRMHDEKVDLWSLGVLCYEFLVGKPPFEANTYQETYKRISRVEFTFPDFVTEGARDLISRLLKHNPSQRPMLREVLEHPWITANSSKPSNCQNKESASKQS

SMILES	inhibition [1] [%]	inhibition [2] [%]	inhibition [3] [%]	inhibition [4] [%]	inhibition [5] [%]	inhibition [6] [%]	inhibition [7] [%]	inhibition [8] [%]	inhibition [9] [%]	inhibition [10] [%]
COc1cc(O)c2c(c1)/C=C/C[C@H](O)[C@H](O)C(=O)/C=C\C[C@H](C)OC2=O	56.3	21.7	-3.7	19.3	24.7	14.5	-8.2	31.8	-1.8	3.6
C=CC(=O)Nc1ccccc1Nc1nc(Nc2ccc(N3CCN(C)CC3)cc2)ncc1Cl	89.1	0.5	31.5	2.3	3.2	47.6	0.8	41.5	-0.8	-7.2
C=CC(=O)Nc1ccccc1Oc1nc(Nc2cnn(CCOC)c2)ncc1Cl	48.4	16.2	9.5	11.3	9	28.6	16.4	22.8	5.2	-8.4
